Reference: ChEMBL document CHEMBL3046065, “Metabolites of the fungistatic agent 2β-methoxyclovan-9α-ol by Macrophomina phaseolina” (J Agric Food Chem, 2011)

Experiments:
Botrytis cinerea = test: Antifungal activity against Botryotinia fuckeliana KUCC 869 assessed as growth inhibition at 200 ug/ml at 27 to 29 degC after 7 days by agar tube dilution method; type: functional; conditions: KUCC 869, 168 h, read-out: GI
Procedure, shortened: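 Agar tube dilution against B. cinerea isolated from infected strawberries. Compounds were taken from 1 mg/mL DMSO stocks into unsolidified Sabouraud agar at 200 μg/mL final. The agar was set as slants and inoculated with 4 mm plugs from 7-day-old culture, then incubated 7 days at 27–29 °C. Linear growth (mm) was measured and % inhibition calculated against control. Miconazole served as standard.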

Macrophomina phaseolina [1] = test: Drug metabolism in Macrophomina phaseolina KUCC 730 assessed as transformation to oxidative metabolite, clovan-2-beta, 13-diol-9-one at 600 mg at 29 degC after 6 days by TLC analysis; type: ADME, organism-based; conditions: in vivo, 144 h
Procedure, shortened: (§1)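 Fungus kept on Sabouraud dextrose agar slants at 4 °C. Medium per 3 L water: glucose 30 g, peptone 15 g, yeast extract 15 g, KH2PO4 15 g, NaCl 15 g, glycerol 30 mL. Adjusted to pH 7.0 and autoclaved. Substrate in acetone, 20 mg per 100 mL flask, added to 24 h stage II cultures. Shaken at 200 rpm, 29 °C, 6 days. Daily TLC monitoring. Substrate-only and fungus-only controls were run.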

Macrophomina phaseolina [2] = test: Drug metabolism in Macrophomina phaseolina KUCC 730 assessed as transformation to oxidative metabolite, 2-beta-methoxyclovan-9-alpha-13-diol at 600 mg at 29 degC after 6 days by TLC analysis; type: ADME, organism-based; conditions: in vivo, 144 h; procedure, shortened: as §1
Macrophomina phaseolina [3] = test: Drug metabolism in Macrophomina phaseolina KUCC 730 assessed as transformation to oxidative metabolite, clovan-2-beta, 9-alpha-diol at 600 mg at 29 degC after 6 days by TLC analysis; type: ADME, organism-based; conditions: in vivo, 144 h; procedure, shortened: as §1
Macrophomina phaseolina [4] = test: Drug metabolism in Macrophomina phaseolina KUCC 730 assessed as transformation to oxidative metabolite, clovan-2-beta, 9-beta-diol at 600 mg at 29 degC after 6 days by TLC analysis; type: ADME, organism-based; conditions: in vivo, 144 h; procedure, shortened: as §1
Macrophomina phaseolina [5] = test: Drug metabolism in Macrophomina phaseolina KUCC 730 assessed as transformation to oxidative metabolite, clovan-2-beta, 9-beta, 13-triol at 600 mg at 29 degC after 6 days by TLC analysis; type: ADME, organism-based; conditions: in vivo, 144 h; procedure, shortened: as §1
Macrophomina phaseolina [6] = test: Drug metabolism in Macrophomina phaseolina KUCC 730 assessed as transformation to oxidative metabolite, 2-beta-methoxyclovan-9-one at 600 mg at 29 degC after 6 days by TLC analysis; type: ADME, organism-based; conditions: in vivo, 144 h; procedure, shortened: as §1

SMILES	inhibition of growth at 200 µg/mL (Botrytis cinerea)	also measured
C[C@@]12CC[C@H]3[C@](C)(CO)C[C@H](O)[C@@]3(CC[C@@H]1O)C2	11%	–
C[C@@]12CC[C@H]3[C@](C)(CO)C[C@H](O)[C@@]3(CCC1=O)C2	8%	–
CO[C@H]1C[C@@](C)(CO)[C@@H]2CC[C@@]3(C)C[C@]12CC[C@H]3O	17%	–
CC1(C)C[C@H](O)[C@]23CC[C@H](O)[C@@](C)(CC[C@@H]12)C3	32%	–
CO[C@H]1CC(C)(C)[C@@H]2CC[C@@]3(C)C[C@]12CCC3=O	71%	–
CO[C@H]1CC(C)(C)[C@@H]2CC[C@@]3(C)C[C@]12CC[C@H]3O [2BETA-METHOXYCLOVAN-9ALPHA-OL]	81%	Drug metabolism (Macrophomina phaseolina [1]): Active; Drug metabolism (Macrophomina phaseolina [2]): Active; Drug metabolism (Macrophomina phaseolina [3]): Active; Drug metabolism (Macrophomina phaseolina [4]): Active; Drug metabolism (Macrophomina phaseolina [5]): Active; Drug metabolism (Macrophomina phaseolina [6]): Active
CC1(C)C[C@H](O)[C@]23CC[C@@H](O)[C@@](C)(CC[C@@H]12)C3 [CLOVANEDIOL]	59%	–
